Bioassay records as filed in PubChem.
SENP1 inh: SENP1 (human) catalytic domain inhibition; AID 624204; recombinant SENP1 catalytic domain, CyPet-SUMO1-YPet FRET cleavage; actives 0.21% (n = 360,000); Q9P0U3; inhibition, % at 10 µM;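 active = inhibition at least 30% at 10 µM, raw YFP signal under a set limit, fluorescence ratio 0.5 to 1.5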;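 also: 0% = enzyme with DMSO and 100% = no enzyme wells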
Target sequence (Q9P0U3 419-644 limits assumed): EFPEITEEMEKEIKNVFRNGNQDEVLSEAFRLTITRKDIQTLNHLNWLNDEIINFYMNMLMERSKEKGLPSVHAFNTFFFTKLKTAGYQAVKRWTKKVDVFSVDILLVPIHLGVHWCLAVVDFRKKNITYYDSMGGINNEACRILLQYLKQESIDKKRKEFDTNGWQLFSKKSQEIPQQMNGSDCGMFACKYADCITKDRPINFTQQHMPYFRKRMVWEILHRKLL
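Material: hSENP1 catalytic domain, recombinant; medium: Tris pH 8 with BME, BSA, NP40 and catalase; compound: single concentration of 10 µM compound, 0.5% DMSO final; technique: FRET read of cyan and yellow fluorescence; timing: 50 min enzyme reaction, room temperature, light-protected; reagent: SFCypet-SUMO1-SFYpet substrate at 25 nM; control set: no-enzyme low, enzyme-DMSO high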
Platelet DG rel: platelet dense granule release activity; human platelet-rich plasma, SFLLRN dense granule ATP release, luminescence; inhibition, %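 (compounds screened at 7.5 µM in platelet-rich plasma)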; actives 0.22% (n = 300,000); AID 1663;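 active = mean replicate score, as percent of positive control, at or above 50; inconclusive = mean below 50 but at least one replicate at or above 50; inactive = mean and every replicate below 50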
SENP7 inh: inhibitors of human SENP7 protease. Q9BQF6. recombinant SENP7, Z-RLRGG-aminoluciferin luminescence, 40 min. inhibition, % at 5 µM. actives 1.5% (n = 330,000). AID 434973;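 active = inhibition above about 50% at the single test dose, limit read from the data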;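 also: plate controls were DMSO with enzyme for no effect and no enzyme buffer wells for full effect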
Target sequence (Q9BQF6 706-1050 limits assumed): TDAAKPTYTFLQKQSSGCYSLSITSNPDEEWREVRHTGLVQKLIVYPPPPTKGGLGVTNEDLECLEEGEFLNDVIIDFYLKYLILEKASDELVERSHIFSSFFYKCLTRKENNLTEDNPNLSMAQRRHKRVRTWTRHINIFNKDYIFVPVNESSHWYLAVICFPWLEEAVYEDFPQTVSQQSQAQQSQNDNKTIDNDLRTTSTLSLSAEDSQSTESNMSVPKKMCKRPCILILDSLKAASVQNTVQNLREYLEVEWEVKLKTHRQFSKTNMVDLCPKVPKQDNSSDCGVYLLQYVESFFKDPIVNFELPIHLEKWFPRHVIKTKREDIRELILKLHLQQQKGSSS
SENP6 block: inhibitors of human SENP6 protease | Q9GZR1 | Recombinant SENP6 catalytic domain, aminoluciferin luminescence | inhibition, % at 10 µM | actives 1.8% (n = 330,000);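 active = inhibition above about 50% at the single tested dose, limit read from the data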;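 also: plate controls were DMSO wells with enzyme for no effect and DMSO wells lacking enzyme for full effect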
SENP8 block-1: inhibitors of human SENP8 protease. AID 602440. actives 0.64% (n = 360,000). recombinant SENP8, Nedd8 substrate fluorescence. inhibition, % at 20 µM; in the data active = inhibition mostly above about 40%, no sharp cut-off; inactive = mostly below about 27%
SENP8 block-2: blocks the human protease SENP8 | Q96LD8 | actives 1.2% (n = 330,000) | AID 2540 | purified SENP8, Z-RLRGG-aminoluciferin cleavage, luminescence | inhibition, % at 10 µM; in the data active = inhibition above about 50%
* marks the source's active call; other numbers are inactive results; i = inactive; ? = inconclusive; . = no result given. Rows were chosen to be rich in hits. Some 2.6% of all compounds tested hit in one or more screens of this group.

SMILES | SENP1 inh | Platelet DG rel | SENP7 inh | SENP6 block | SENP8 block-1 | SENP8 block-2
COc1cc(CC(=O)OCC(=O)Nc2ccc([N+](=O)[O-])cc2)cc(OC)c1OC | 0.4 | 2.6 | 4.1 | -0.6 | 5.6 | 3.7
Cc1ccc(-c2nc3ccccc3n2C(C)C(=O)NC(C)(C)C)cc1 (stereo not drawn) | -1.8 | . | . | . | -0.3 | .
CCCC(=O)NC(c1ccco1)c1cc([N+](=O)[O-])c2cccnc2c1O (stereo not drawn) | 2.3 | 1.1 | 7.3 | 15.3 | 53.3* | 5.8
COCCN(C(=O)c1ccc(-c2ccc([N+](=O)[O-])cc2)o1)c1c(N)n(CC(C)C)c(=O)[nH]c1=O | -1.3 | . | 9.5 | -1.3 | -25.7 | -2.0
CS(=O)(=O)N1N=C(c2ccc(Cl)cc2)CC1c1cccs1 (stereo not drawn) | 1.1 | 3.8 | 40.1 | 51.1* | 8.1 | 20.7
COc1cc(SC)ccc1C(=O)Nc1nc2ccccc2[nH]1 | 2.6 | 96.2* | 101.3* | 96.7* | -277.7 | 96.0*
N#C/C(N=Nc1ccccc1O)=N\Nc1ccccc1O | 33.2* | 13.7 | -12.6 | 85.3* | 58.3* | 73.7*
Cc1csc(-c2nc3ccccc3n2C(C(=O)NC(C)(C)C)c2cc3ccccc3o2)c1 (stereo not drawn) | -15.8 | . | . | . | -389.8 | .
O=C(CSCc1c(Cl)cccc1Cl)NCc1ccco1 | -2.1 | 83.5* | 1.7 | -10.2 | 21.9 | 1.7
Cc1cccc(NC2=C/C(=N/S(=O)(=O)c3cccs3)c3ccccc3C2=O)c1 | 4.0 | . | . | . | 103.0* | .
COc1cccc(Nc2ccc(N3CCCCC3)cc2)c1OC | 89.8* | . | -10.5 | 6.8 | -35.4 | 3.2
CC(CC(=O)Nc1ccc2c(c1)c(=O)n(C)n2Cc1ccc(Cl)cc1)C(F)(F)F (stereo not drawn) | 5.4 | . | . | . | -479.4 | .
COc1ccccc1N1C(=O)C(Cl)=C(Nc2ccccc2O)C1=O | 46.5* | -0.7 | . | . | 29.9 | .
Cc1cc(=O)n2nc(N3CCCC(C(=O)NCc4ccc(F)cc4)C3)sc2n1 (stereo not drawn) | -0.5 | 1.8 | -4.1 | 4.9 | 16.2 | 12.9
O=S1(=O)CCN(Cc2csc(-c3cccs3)n2)CC1 | -0.9 | 52.5* | 46.3 | 25.2 | -36.9 | 10.9
CCC(C)NC(=O)CSc1nnc(-c2ccc(OC)c(OC)c2)c(-c2ccc(OC)c(OC)c2)n1 (stereo not drawn) | 1.5 | -2.5 | -7.6 | 1.2 | 8.6 | -3.4
CCCCN(CC)c1nc(N)c(C#N)c(CC#N)c1C#N | -30.4 | 3.6 | 5.9 | 22.4 | -137.1 | 6.1
O=C(Nc1cccc(Br)c1)c1ccc(OC2CSC2)cc1 | . | 14.4 | 96.4* | 91.9* | . | 89.9*
CC1CC(=O)NN=C1c1ccc(N(C)C)c([N+](=O)[O-])c1 (stereo not drawn) | 3.2 | 82.1* | 8.8 | -3.4 | 26.9 | 2.4
COc1ccc(OCCN2C(=O)c3ccccc3C2=O)cc1 | 2.1 | -1.0 | 13.3 | 25.2 | 10.2 | 5.6
CC(C)(C)c1ccc(OCc2ccc(C(=O)NN)o2)cc1 | 2.7 | -2.8 | -1.6 | -4.3 | -1.5 | 2.1
O=c1[nH]c2ccccc2nc1/C=C(\O)c1cccs1 | -28.5 | -1.3 | 3.8 | 38.3 | -232.7 | 17.8
N#Cc1ccsc1NC(=O)COC(=O)c1cc2ccccc2cc1O | 5.0 | -5.3 | 89.0* | 96.4* | -82.9 | 89.3*
O=C(Cn1cnc2c(nnn2Cc2ccc(F)cc2)c1=O)Nc1ccccc1 | 1.9 | -12.2 | -4.1 | -21.1 | 3.9 | 1.0
CC(C)c1ccc(S(=O)(=O)NCCCN2CCOCC2)cc1 | 1.8 | . | . | . | 8.6 | .
SMILES | SENP1 inh | Platelet DG rel | SENP7 inh | SENP6 block | SENP8 block-1 | SENP8 block-2
CCOC(=O)c1cc(NC(=O)Nc2ccccc2Cl)c(C)nc1C | 1.4 | 1.5 | -6.9 | -5.2 | 0.0 | 3.7
C[C@@H]1CN([C@H](C)CO)C(=O)c2cc(Br)cnc2O[C@H]1CN(C)C(=O)Nc1ccc2c(c1)OCO2 | 0.0 | . | . | . | -1.6 | .
CCCCn1cnc2c(SCc3ccccc3Cl)nc(N)nc21 | -0.7 | . | . | . | 0.4 | .
COc1cc2c(cc1OC)-c1c(OC)c(OC)cc3ccnc(c13)C2=O | 60.5* | 2.0 | 5.6 | 8.7 | 32.0 | -3.3
O=C(N/N=C/c1cc(O)ccc1[N+](=O)[O-])c1ccc2c(c1)OCCO2 | 4.0 | -15.2 | 6.3 | -11.0 | 6.1 | -9.4
CCC(CN(C)C)Oc1cc(NCc2ccccc2)c2ncn(C(C)C)c2c1 (stereo not drawn) | -30.5 | . | 86.7* | -4.9 | 12.4 | 82.9*
O=C(O)c1ccc(NC2=C/C(=N/S(=O)(=O)c3cccs3)c3ccccc3C2=O)cc1 | 0.3 | . | . | . | 98.5* | .
Cc1cccc(N=Nc2c(C)[nH]n(C(N)=S)c2=O)c1C | . | -1.5 | 39.4 | 76.5* | . | 65.4*
O=C(NC(c1ccc(Cl)cc1)c1cc(Cl)c2cccnc2c1O)c1cccnc1 (stereo not drawn) | 61.6* | ? | . | . | 37.6 | .
CCCCOCCCNC(=O)C[C@@H]1C[C@@]2(C(=O)OCC)CCCC=C2N(Cc2ccc(Cl)cc2Cl)C1=O | -2.4 | . | . | . | 5.3 | .
C#CCNC(=O)C1=C[C@H](C2CC2)C[C@H](OCCCCO)O1 | -0.5 | -3.1 | -1.6 | -8.5 | 5.9 | -0.8
Cc1ccc(S(=O)(=O)NCc2ccccc2Br)cc1 | 4.0 | . | . | . | 12.4 | .
O=c1[nH]c(CCl)nc2cc(-c3ccc(F)cc3)sc12 | -1.7 | -17.9 | 47.4 | 88.6* | -1.9 | 78.9*
CCOC(=O)CC1C(=O)NCCN1c1nc2ccc(C)cn2c(=O)c1/C=C1\SC(=S)N(C(C)CC)C1=O (stereo not drawn) | . | -9.2 | -0.5 | -9.9 | . | 6.2
CCOc1ccc(S(=O)(=O)/N=C(/Nc2ccc(OC)cc2)c2ccccc2)cc1 | 0.0 | 0.5 | -3.4 | 4.1 | 6.3 | -0.3
CC(C)=CCC/C(C)=C/CC/C(C)=C/COc1ccc2ccc(=O)oc2c1 | -94.9 | . | 3.4 | -7.1 | -467.1 | 5.3
COc1cc(/C=C/c2nc3ccccc3s2)cc(OC)c1O | -38.2 | -17.1 | 11.4 | 3.4 | -436.1 | 1.1
Cc1ccccc1-c1nc2ccccc2c(=O)o1 | 0.8 | . | . | . | -29.7 | .
COc1cc2sc(-c3ccc(S(C)(=O)=O)cc3)c(C(=O)NCc3ccc(C)o3)c2cc1OC | -1.1 | . | 5.8 | -15.9 | i | 2.8
Cc1ccccc1/C=C/c1nc2ccccc2c(=O)[nH]1 | 2.7 | 9.2 | 85.9* | 11.8 | -70.6 | 68.7*
